Measurements published in ChEMBL document CHEMBL4145531, “Synthesis of novel Chlorin e6-curcumin conjugates as photosensitizers for photodynamic therapy against pancreatic carcinoma” (Eur J Med Chem, 2018).
Active and inactive are the calls of the source. The rule behind the calls is not given here.

What was measured:
ASPC1 [1] = experiment: Phototoxicity in human AsPC1 cells assessed as induction of apoptosis by measuring necrotic cells at 60 nM preincubated for 3 hrs followed by 9 J/cm2 laser light irradiation and measured after 24 hrs by Annexin V-FITC/propidium iodide staining based flow cytometry (reference value: 1.03%); format: functional
MIA PaCa-2 [2] = experiment: Potency index, ratio of chlorin e6 IC50 to compound IC50 for phototoxicity in human MIAPaCa2 cells; format: functional
ASPC1 [3] = experiment: Phototoxicity in human AsPC1 cells assessed as induction of apoptosis by measuring early apoptotic cells at 20 nM preincubated for 3 hrs followed by 9 J/cm2 laser light irradiation and measured after 24 hrs by Annexin V-FITC/propidium iodide staining based flow cytometry (reference value: 7.05%); format: functional
[4] = Drug uptake in human AsPC1 cells at 5 uM up to 0.5 to 24 hrs by FACS analysis; format: ADME, cell-based; conditions: aspc1, 5 µM
In short: (§1)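 AsPC-1 cells (2 x 10^5) were seeded and kept in the dark at 37 °C for 24h. They were then incubated with 5 µM compound for 30 min to 24h. Cells were harvested by trypsin, washed three times in PBS and resuspended in PBS. Uptake was read as mean fluorescence intensity by FACS.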

PANC-1 [5] = experiment: Potency index, ratio of chlorin e6 IC50 to compound IC50 for phototoxicity in human PANC1 cells; format: functional
ASPC1 [6] = experiment: Phototoxicity in human AsPC1 cells assessed as induction of apoptosis by measuring early apoptotic cells at 40 nM preincubated for 3 hrs followed by 9 J/cm2 laser light irradiation and measured after 24 hrs by Annexin V-FITC/propidium iodide staining based flow cytometry (reference value: 7.05%); format: functional
ASPC1 [7] = experiment: Phototoxicity in human AsPC1 cells assessed as induction of apoptosis by measuring live cells at 40 nM preincubated for 3 hrs followed by 9 J/cm2 laser light irradiation and measured after 24 hrs by Annexin V-FITC/propidium iodide staining based flow cytometry (reference value: 91.51%); format: functional
[8] = Drug uptake in human AsPC1 cells at 5 uM after 3 hrs by FACS analysis relative to chlorin e6; format: ADME, cell-based; conditions: aspc1, 3 h; in short: as §1
[9] = Dark toxicity in human MIAPaCa2 cells assessed as reduction in cell viability after 72 hrs by MTT assay; format: cell-based, MIA PaCa-2
In short: (§2)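 AsPC-1 cells were grown in RPMI-1640, and MIA PaCa-2 and PANC-1 in DMEM, each with 10% FBS and 1% penicillin/streptomycin. 5.0 x 10^3 cells were seeded and left overnight at 37 °C. They were exposed to 0-300 µM compound for 3h without laser irradiation, then held 72h in the dark at 37 °C, 5% CO₂. Viability was read by MTT.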

ASPC1 [10] = experiment: Potency index, ratio of chlorin e6 IC50 to compound IC50 for phototoxicity in human AsPC1 cells; format: functional
ASPC1 [11] = experiment: Phototoxicity in human AsPC1 cells assessed as induction of apoptosis by measuring live cells at 60 nM preincubated for 3 hrs followed by 9 J/cm2 laser light irradiation and measured after 24 hrs by Annexin V-FITC/propidium iodide staining based flow cytometry (reference value: 91.51%); format: functional
[12] = Dark toxicity in human PANC1 cells assessed as reduction in cell viability after 72 hrs by MTT assay; format: cell-based, PANC-1; in short: as §2
ASPC1 [13] = experiment: Phototoxicity in human AsPC1 cells assessed as induction of apoptosis by measuring early apoptotic cells at 60 nM preincubated for 3 hrs followed by 9 J/cm2 laser light irradiation and measured after 24 hrs by Annexin V-FITC/propidium iodide staining based flow cytometry (reference value: 7.05%); format: functional
ASPC1 [14] = experiment: Phototoxicity in human AsPC1 cells assessed as induction of apoptosis by measuring late apoptotic cells at 40 nM preincubated for 3 hrs followed by 9 J/cm2 laser light irradiation and measured after 24 hrs by Annexin V-FITC/propidium iodide staining based flow cytometry (reference value: 0.41%); format: functional
[15] = Selectivity index, ratio of IC50 for dark toxicity in human MIAPaCa2 cells to IC50 for phototoxicity in human MIAPaCa2 cells; format: cell-based, MIA PaCa-2; conditions: read-out: Ratio IC50
In short: (§3)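 The ratio is the dark-toxicity IC50 over the phototoxicity IC50 in the same cell line, both from 72h MTT. The dark arm received no light. The photo arm was irradiated at 660 nm, 50 mW, 9 J/cm² after 3h compound exposure.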

[16] = Drug uptake in human AsPC1 cells at 5 uM after 24 hrs by FACS analysis relative to chlorin e6; format: ADME, cell-based; conditions: aspc1, 24 h; in short: as §1
[17] = Selectivity index, ratio of IC50 for dark toxicity in human PANC1 cells to IC50 for phototoxicity in human PANC1 cells; format: cell-based, PANC-1; conditions: read-out: Ratio IC50; in short: as §3
ASPC1 [18] = experiment: Phototoxicity in human AsPC1 cells assessed as induction of apoptosis by measuring late apoptotic cells at 60 nM preincubated for 3 hrs followed by 9 J/cm2 laser light irradiation and measured after 24 hrs by Annexin V-FITC/propidium iodide staining based flow cytometry (reference value: 0.41%); format: functional
[19] = Selectivity index, ratio of IC50 for dark toxicity in human AsPC1 cells to IC50 for phototoxicity in human AsPC1 cells; format: cell-based; conditions: read-out: Ratio IC50; in short: as §3
[20] = Induction of singlet oxygen production in DMSO assessed as DPBF absorption intensity (reference value: 100%); format: functional
In short: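 DPBF (50 µM in DMSO) was mixed with 1 µM photosensitizer in the dark. Samples were irradiated at 660 nm, 50 mW, 2 J/cm² for 40 s. Singlet oxygen was read as the decay of normalized DPBF absorbance at 418 nm relative to a DPBF-only control.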

ASPC1 [21] = experiment: Phototoxicity in human AsPC1 cells assessed as reduction in cell viability preincubated for 3 hrs followed by 9 J/cm2 laser light irradiation and measured after 72 hrs by MTT assay; format: functional, cell-based; conditions: ASPC1, light or radiation study
In short: (§4)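 Cells were seeded at 5.0 x 10^3 per well and incubated overnight at 37 °C. AsPC-1 was in RPMI-1640 and MIA PaCa-2/PANC-1 in DMEM, with 10% FBS. Cells took up compound for 3h, then received 660 nm laser light (50 mW, 9 J/cm²).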

ASPC1 [22] = experiment: Phototoxicity in human AsPC1 cells assessed as induction of apoptosis by measuring live cells at 20 nM preincubated for 3 hrs followed by 9 J/cm2 laser light irradiation and measured after 24 hrs by Annexin V-FITC/propidium iodide staining based flow cytometry (reference value: 91.51%); format: functional
MIA PaCa-2 [23] = experiment: Phototoxicity in human MIAPaCa2 cells assessed as reduction in cell viability preincubated for 3 hrs followed by 9 J/cm2 laser light irradiation and measured after 72 hrs by MTT assay; format: functional, cell-based; conditions: MIA PaCa-2, light or radiation study; in short: as §4
[24] = Dark toxicity in human AsPC1 cells assessed as reduction in cell viability after 72 hrs by MTT assay; format: cell-based; in short: as §2
[25] = Drug uptake in human AsPC1 cells at 5 uM by FACS analysis; format: ADME, cell-based; conditions: aspc1, 5 µM, TDE = time-dependent effect; in short: as §1
ASPC1 [26] = experiment: Phototoxicity in human AsPC1 cells assessed as induction of apoptosis by measuring necrotic cells at 20 nM preincubated for 3 hrs followed by 9 J/cm2 laser light irradiation and measured after 24 hrs by Annexin V-FITC/propidium iodide staining based flow cytometry (reference value: 1.03%); format: functional
[27] = Solubility of the compound in 2% DMSO/98% de-ionized water at 8.2 uM; format: physicochemical; conditions: buffer
ASPC1 [28] = experiment: Phototoxicity in human AsPC1 cells assessed as induction of apoptosis by measuring upregulation of Bax expression at 20 to 40 nM preincubated for 3 hrs followed by 9 J/cm2 laser light irradiation and measured after 24 hrs by Western blot analysis; format: functional, cell-based
In short: (§5)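 Cells in six-well plates were exposed to compound for 3h and irradiated at 660 nm (50 mW, 9 J/cm²), then incubated 24h. Lysis was on ice in modified RIPA buffer (pH 7.4) with protease inhibitors. After clearing at 10,000g for 10 min at 4 °C, proteins were separated by 10% SDS-PAGE, blotted and detected by ECL.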

ASPC1 [29] = experiment: Phototoxicity in human AsPC1 cells assessed as induction of apoptosis by measuring downregulation of Bcl2 expression at 20 to 40 nM preincubated for 3 hrs followed by 9 J/cm2 laser light irradiation and measured after 24 hrs by Western blot analysis; format: functional, cell-based; in short: as §5
ASPC1 [30] = experiment: Phototoxicity in human AsPC1 cells assessed as induction of apoptosis by measuring upregulation of cleaved caspase-9 expression at 20 to 40 nM preincubated for 3 hrs followed by 9 J/cm2 laser light irradiation and measured after 24 hrs by Western blot analysis; format: functional, cell-based; in short: as §5
ASPC1 [31] = experiment: Phototoxicity in human AsPC1 cells assessed as induction of apoptosis by measuring necrotic cells at 40 nM preincubated for 3 hrs followed by 9 J/cm2 laser light irradiation and measured after 24 hrs by Annexin V-FITC/propidium iodide staining based flow cytometry (reference value: 1.03%); format: functional
ASPC1 [32] = experiment: Phototoxicity in human AsPC1 cells assessed as induction of apoptosis by measuring late apoptotic cells at 20 nM preincubated for 3 hrs followed by 9 J/cm2 laser light irradiation and measured after 24 hrs by Annexin V-FITC/propidium iodide staining based flow cytometry (reference value: 0.41%); format: functional
PANC-1 [33] = experiment: Phototoxicity in human PANC1 cells assessed as reduction in cell viability preincubated for 3 hrs followed by 9 J/cm2 laser light irradiation and measured after 72 hrs by MTT assay; format: functional, cell-based; conditions: PANC-1, light or radiation study; in short: as §4
[34] = Solubility of the compound in 2% DMSO/98% de-ionized water at 16 uM; format: physicochemical; conditions: buffer
[35] = Drug uptake in human AsPC1 cells at 5 uM after 3 to 24 hrs by FACS analysis; format: ADME, cell-based; conditions: aspc1, 5 µM; in short: as §1
[36] = Solubility of the compound in 2% DMSO/98% de-ionized water at 8.7 uM; format: physicochemical; conditions: buffer

For `C=Cc1c(C)c2cc3nc(c(CC(=O)OC)c4[nH]c(cc5nc(cc1[nH]2)C(C)=C5CC)c(C)c4C(=O)NCCOCCOCCNC(=O)CCCC(=O)Oc1ccc(/C=C/C(=O)CC(=O)/C=C/c2ccc(O)c(OC)c2)cc1OC)C(CCC(=O)OC)C3C` (stereo not drawn), the Activity (ASPC1 [1]) was 8.08%, the “Ratio IC50” value (MIA PaCa-2 [2]) was 452 and the Activity (ASPC1 [3]) was 15.09%. The Drug uptake [4] was “Active”, the “Ratio IC50” value (PANC-1 [5]) was 247 and the Activity (ASPC1 [6]) was 16.27%. The Activity (ASPC1 [7]) was 70.74%, the “fold change (FC)” value [8] was 47 and the IC50 at 72 h [9] was 83 µM. The “Ratio IC50” value (ASPC1 [10]) was 488, the Activity (ASPC1 [11]) was 51.45% and the IC50 at 72 h [12] was > 300 µM. The Activity (ASPC1 [13]) was 24.82%, the Activity (ASPC1 [14]) was 10.77% and the selectivity ratio [15] was 2370. For the same compound, the “fold change (FC)” value [16] was 29, the selectivity ratio [17] was > 7500 and the Activity (ASPC1 [18]) was 15.65%. It also gave a selectivity ratio [19] of 4650, an Activity [20] of 12.1% and an IC50 (ASPC1 [21]) of 0.04 µM. For the same compound, the Activity (ASPC1 [22]) was 77.38%, the IC50 (MIA PaCa-2 [23]) was 0.035 µM and the IC50 at 72 h [24] was 186 µM. The Drug uptake [25] was “Tde”, the Activity (ASPC1 [26]) was 1.43% and the solubility [27] was “Soluble”. The Activity (ASPC1 [28]) was “Active”, the Activity (ASPC1 [29]) was “Active” and the Activity (ASPC1 [30]) was “Active”. It also gave an Activity (ASPC1 [31]) of 2.22%, an Activity (ASPC1 [32]) of 6.1% and an IC50 (PANC-1 [33]) of 0.04 µM.
For `C=Cc1c(C)c2cc3nc(c(CC(=O)O)c4[nH]c(cc5nc(cc1[nH]2)C(C)=C5CC)c(C)c4C(=O)O)C(CCC(=O)O)C3C` (stereo not drawn), the solubility [34] was “Soluble”, the IC50 at 72 h [9] was 89 µM and the IC50 at 72 h [12] was 67 µM. For the same compound, the selectivity ratio [15] was 5.61, the selectivity ratio [17] was 6.6 and the selectivity ratio [19] was 6.45. It also gave an Activity [20] of 9.88%, an IC50 (ASPC1 [21]) of 19.5 µM and an IC50 (MIA PaCa-2 [23]) of 15.8 µM. The IC50 at 72 h [24] was 126 µM, the Drug uptake [25] was “Tde” and the IC50 (PANC-1 [33]) was 10.1 µM.
In the case of `C=Cc1c(C)c2cc3nc(c(CC(=O)OC)c4[nH]c(cc5nc(cc1[nH]2)C(C)=C5CC)c(C)c4C(=O)NCCCNC(=O)CCCC(=O)Oc1ccc(/C=C/C(=O)CC(=O)/C=C/c2ccc(O)c(OC)c2)cc1OC)C(CCC(=O)OC)C3C` (stereo not drawn), the IC50 at 72 h [9] is reported as 200 µM, the IC50 at 72 h [12] is reported as > 300 µM and the selectivity ratio [15] is reported as 47.6. The selectivity ratio [17] was > 65.5, the Drug uptake [35] was “Active” and the selectivity ratio [19] was > 52.3. It also gave an Activity [20] of 7.39%, an IC50 (ASPC1 [21]) of 5.74 µM and an IC50 (MIA PaCa-2 [23]) of 4.2 µM. For the same compound, the IC50 at 72 h [24] was > 300 µM, the Drug uptake [25] was “Tde” and the solubility [36] was “Soluble”. For the same compound, the IC50 (PANC-1 [33]) was 4.58 µM.
